Values after ≈ are worked out from the molar mass of the structure shown.
What was measured:
Format in all cases: functional
[1] = system: Mus musculus; test: (§1) In vivo antibacterial activity against Pasteurella multocida(UC 264) infected mice after oral administration
Outline: (§2)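 Fresh drug solutions were given subcutaneously (0.2 mL) or by oral intubation (0.5 mL), per line. Dosing was immediately after infection, then daily for 4 consecutive days, with 3 further days of observation. CD50 was calculated by Spearman-Karber.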

[2] = system: Mus musculus; test: In vivo antibacterial activity against Streptococcus pneumoniae I (UC 41) infected mice after sc administration; outline: as §2
[3] = system: Mus musculus; test: In vivo antibacterial activity against Streptococcus pneumoniae I(UC 41) infected mice after oral administration; outline: as §2
[4] = system: Mus musculus; test: (§3) In vivo antibacterial activity against Klebsiella pneumoniae(UC 58) infected mice after oral administration; outline: as §2
[5] = system: Mus musculus; test: In vivo antibacterial activity against Streptococcus pyogenes(UC 152) infected mice after sc administration; outline: as §2
[6] = system: Mus musculus; test: In vivo antibacterial activity against Proteus vulgaris (UC no 347) infected mice after sc administration; outline: as §2
[7] = system: Mus musculus; test: In vivo antibacterial activity against Pasteurella multocida (UC no 264) infected mice after sc administration; outline: as §2
[8] = system: Mus musculus; test: In vivo antibacterial activity against Klebsiella pneumoniae (UC 58) infected mice after sc administration; outline: as §2
[9] = system: Mus musculus; test: In vivo antibacterial activity against Bacteroides fragilis (UC no 6428) infected mice after sc administration
[10] = system: Mus musculus; test: (§4) In vivo antibacterial activity against Escherichia coli(UC 311) infected mice after oral administration; outline: as §2
[11] = system: Mus musculus; test: In vivo antibacterial activity against Staphylococcus aureus(UC 76) infected mice after oral administration; outline: as §2
[12] = system: Mus musculus; test: In vivo antibacterial activity against Streptococcus pneumoniae III(UC 3213) infected mice after oral administration; outline: as §2
[13] = system: Mus musculus; test: In vivo antibacterial activity against Streptococcus pneumoniae […](UC 3213) infected mice after sc administration; outline: as §2
[14] = system: Mus musculus; test: In vivo antibacterial activity against Staphylococcus aureus (UC no 76) infected mice after sc administration; outline: as §2
[15] = system: Staphylococcus aureus; test: In vivo antibacterial activity against Staphylococcus aureus(UC 76) infected mice after oral administration (value in parenthesis is 95% confidence interval); outline: as §2
[16] = system: Prevotella melaninogenica; test: In vitro antibacterial activity against the anaerobic Bacteroides melaninogenicus (Strain UC no.6326)
Outline: (§5)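 Agar dilution with serial twofold drug dilutions in Schaedler broth mixed into molten Wilkens-Chalgren agar. Strains grown 48 h on Schaedler agar, suspended to 0.5 McFarland, and 0.001 mL spotted by replicator. All steps done anaerobically. Incubation 48 h at 37 °C. MIC is the least drug inhibiting growth; a faint film or fewer than three colonies scored negative.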

[17] = system: Pasteurella multocida; test: as §1; outline: as §2
[18] = system: Enterococcus faecalis; test: In vitro antibacterial activity against the aerobic […] (Strain UC no.694)
Outline: (§6)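 Broth microdilution in brain/heart infusion broth with twofold drug dilutions. Inoculum was a standardized suspension giving 10⁵ viable cells/mL final. Plates were incubated 20 h at 37 °C. MIC (mcg/mL) = lowest concentration with no visible growth.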

[19] = system: Fusobacterium necrophorum; test: In vitro antibacterial activity against the anaerobic Fusobacterium necrophorum (Strain UC no.6568); outline: as §5
[20] = system: Staphylococcus aureus; test: In vivo antibacterial activity against Staphylococcus aureus (UC no 76) infected mice after sc administration (value in parenthesis is 95% confidence interval); outline: as §2
[21] = system: Staphylococcus aureus; test: In vitro antibacterial activity against the aerobic Staphylococcus aureus (Strain UC no.6690); outline: as §6
[22] = system: Clostridioides difficile; test: In vitro antibacterial activity against the anaerobic Clostridium difficile (Strain UC no.6857); outline: as §5
[23] = system: Clostridioides difficile; test: In vitro antibacterial activity against the anaerobic Clostridium difficile (Strain UC no.6861); outline: as §5
[24] = system: Pasteurella multocida; test: In vitro antibacterial activity against the aerobic Pasteurella multocida (Strain UC no.264); outline: as §6
[25] = system: Streptococcus pneumoniae; test: In vivo antibacterial activity against Streptococcus pneumoniae I (UC no 41) infected mice after sc administration (value in parenthesis is 95% confidence interval); outline: as §2
[26] = system: Clostridium perfringens; test: In vitro antibacterial activity against the anaerobic Clostridium perfringens (Strain UC no.6509)
[27] = system: Klebsiella pneumoniae; test: as §3; outline: as §2
[28] = system: Plasmodium berghei; test: In vivo activity against Plasmodium berghei in mice (Mus musculus) on oral administration
[29] = system: Pasteurella multocida; test: In vivo antibacterial activity against Pasteurella multocida(UC no 264) infected mice after sc administration; outline: as §2
[30] = system: Clostridium tertium; test: In vitro antibacterial activity against the anaerobic Clostridium tertium(Strain UC no.6508); outline: as §5
[31] = system: Clostridioides difficile; test: In vitro antibacterial activity against the anaerobic Clostridium difficile (Strain UC no.6834); outline: as §5
[32] = system: Actinomyces naeslundii; test: In vitro antibacterial activity against the anaerobic Actinomyces naeslundii (Strain UC no.5920)
[33] = system: Staphylococcus aureus; test: In vitro antibacterial activity against the aerobic Staphylococcus aureus (Strain UC no.6685); outline: as §6
[34] = system: Fusobacterium nucleatum; test: In vitro antibacterial activity against the anaerobic Fusobacterium nucleatum (Strain UC no.6516); outline: as §5
[35] = system: Bacteroides thetaiotaomicron; test: In vitro antibacterial activity against the anaerobic Bacteroides thetaiotaomicron (Strain UC no.6512); outline: as §5
[36] = system: Paraclostridium bifermentans; test: In vitro antibacterial activity against the anaerobic Clostridium bifermentans (Strain UC no.6507); outline: as §5
[37] = system: Bacteroides fragilis; test: In vitro antibacterial activity against the anaerobic Bacteroides fragilis (Strain UC no.6862); outline: as §5
[38] = system: Finegoldia magna; test: In vitro antibacterial activity against the anaerobic Peptococcus magnus(Strain UC no.6258); outline: as §5
[39] = system: Klebsiella pneumoniae; test: In vivo antibacterial activity against Klebsiella pneumoniae(UC no 58) infected mice after sc administration; outline: as §2
[40] = system: Clostridium botulinum; test: In vitro antibacterial activity against the anaerobic Clostridium botulinum A(Strain UC no.6506)
[41] = system: Paeniclostridium sordellii; test: In vitro antibacterial activity against the anaerobic Clostridium sordellii (Strain UC no.6505); details: Paraclostridium sordellii; outline: as §5
[42] = system: Escherichia coli; test: as §4; outline: as §2
[43] = system: Streptococcus pneumoniae; test: In vivo antibacterial activity against Streptococcus pneumoniae I(UC 41) infected mice after oral administration (value in parenthesis is 95% confidence interval); outline: as §2
[44] = system: Staphylococcus epidermidis; test: In vitro antibacterial activity against the aerobic Staphylococcus epidermidis (Strain UC no.3389); outline: as §6
[45] = system: Streptococcus pneumoniae; test: In vivo antibacterial activity against Streptococcus pneumoniae III(UC 3213) infected mice after oral administration (value in parenthesis is 95% confidence interval); outline: as §2
[46] = system: Clostridium perfringens; test: In vitro antibacterial activity against the anaerobic Clostridium perfringens (Strain UC no.247)
[47] = system: Bacteroides fragilis; test: In vitro antibacterial activity against the anaerobic Bacteroides fragilis (Strain UC no.6513); outline: as §5
[48] = system: Peptoniphilus asaccharolyticus; test: In vitro antibacterial activity against the anaerobic Peptococcus asaccharolyticus (Strain UC no.6214); outline: as §5
[49] = system: Escherichia coli; test: In vivo antibacterial activity against Escherichia coli(UC no 311) infected mice after sc administration; outline: as §2
[50] = system: Peptostreptococcus anaerobius; test: In vitro antibacterial activity against the anaerobic Peptostreptococcus anaerobius(Strain UC no.6321); outline: as §5
[51] = system: Proteus vulgaris; test: In vivo antibacterial activity against Proteus vulgaris(UC no 347) infected mice after sc administration; outline: as §2
[52] = system: Bacteroides fragilis; test: In vitro antibacterial activity against the anaerobic Bacteroides fragilis (Strain UC no.6428)

With `CCC[C@@H]1C[C@@H](C(=O)N[C@@H]([C@H]2O[C@H](SC)[C@H](O)[C@@H](O)[C@H]2O)[C@H](C)Cl)N(C)C1` [CLINDAMYCIN] the CD50 [1] was >400 mg/kg, the CD50 [2] was 40 mg/kg and the CD50 [3] was 45.5 mg/kg. For the same compound, the CD50 [4] was >400 mg/kg, the CD50 [5] was 2.3 mg/kg and the CD50 [6] was >160 mg/kg. For the same compound, the CD50 [7] was >160 mg/kg, the CD50 [8] was >320 mg/kg and the CD50 [9] was 14.4 mg/kg. For the same compound, the CD50 [10] was >400 mg/kg, the CD50 [11] was 12.3 mg/kg and the CD50 [12] was 37.9 mg/kg. For the same compound, the CD50 [13] was 20 mg/kg and the CD50 [14] was 5.7 mg/kg.
With `CC[C@@H]1CCN[C@H](C(=O)N[C@@H]([C@H]2O[C@H](SC)[C@H](O)[C@@H](O)[C@H]2O)[C@H](C)Cl)C1` [PIRLIMYCIN] the CD50 [15] was 2.9 mg/kg, the MIC [16] was 0.06 µg/mL (≈ 0.146 µM) and the CD50 [17] was 400 mg/kg. It also gave an MIC [18] of 6.25 µg/mL (≈ 15.2 µM), an MIC [19] of 0.06 µg/mL (≈ 0.146 µM) and a CD50 [20] of 0.4 mg/kg. For the same compound, the MIC [21] was 0.2 µg/mL (≈ 0.487 µM), the MIC [22] was 125 µg/mL (≈ 304 µM) and the MIC [23] was 2 µg/mL (≈ 4.87 µM). The MIC [24] was 62.5 µg/mL (≈ 152 µM), the CD50 [25] was 1.7 mg/kg and the MIC [26] was 0.12 µg/mL (≈ 0.292 µM). For the same compound, the CD50 [27] was >400 mg/kg, the CD50 [28] was >50 mg/kg and the CD50 [29] was >160 mg/kg. The MIC [30] was 7.8 µg/mL (≈ 19 µM), the MIC [31] was 3.9 µg/mL (≈ 9.49 µM) and the MIC [32] was 0.25 µg/mL (≈ 0.608 µM). For the same compound, the MIC [33] was > 25 µg/mL, the MIC [34] was 0.12 µg/mL (≈ 0.292 µM) and the MIC [35] was 0.5 µg/mL (≈ 1.22 µM). The MIC [36] was 0.06 µg/mL (≈ 0.146 µM), the MIC [37] was 15.6 µg/mL (≈ 38 µM) and the MIC [38] was 0.06 µg/mL (≈ 0.146 µM). For the same compound, the CD50 [39] was >320 mg/kg, the MIC [40] was < 0.03 µg/mL and the MIC [41] was 0.5 µg/mL (≈ 1.22 µM). The CD50 [42] was >400 mg/kg, the CD50 [43] was 20.3 mg/kg and the MIC [44] was 0.2 µg/mL (≈ 0.487 µM). The CD50 [45] was 17.7 mg/kg, the MIC [46] was 0.12 µg/mL (≈ 0.292 µM) and the MIC [47] was 0.12 µg/mL (≈ 0.292 µM). The MIC [48] was 0.25 µg/mL (≈ 0.608 µM), the CD50 [49] was >160 mg/kg and the MIC [50] was 0.12 µg/mL (≈ 0.292 µM). The CD50 [51] was >160 mg/kg and the MIC [52] was 0.25 µg/mL (≈ 0.608 µM).

From ChEMBL document CHEMBL1122773 (1984)
